High-throughput results: PubChem BioAssay, several laboratories
CCR6 antag – CCR6 receptor antagonists, primary screen, cell-based, CHO-K1, luminescence, beta-arrestin, uHTS | C-C chemokine receptor type 6 (Homo sapiens), P51684 | CHO-K1 CCR6 PathHunter beta-arrestin, CCL20-stimulated | inhibition, % at 20 µM | actives 0.49% (n = 340,000) | AID 493098, 2011;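 active = compounds whose inhibition of the agonist-driven luminescence signal at 20 µM reaches about 50%, limit read from the data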;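 note: cells stimulated with CCL20 at 14 nM final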
CXCR6 inh – CXCR6 receptor inhibitors, primary screen, cell-based, beta-arrestin, luminescence, CHO-K1 PathHunter, 1536-well; C-X-C chemokine receptor type 6 (Homo sapiens), O00574; actives 0.36% (n = 360,000); inhibition, % at 20 µM; in the data active = inhibition above about 34%, passing the limit was not always enough;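 note: antagonist mode with CXCL16 agonist at 10 nM final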
m5-HT2A agonist – mouse Htr2a agonists via beta-arrestin recruitment, primary screen, cell-based, luminescence | 5-hydroxytryptamine receptor 2A (Mus musculus), P35363 | CHO-K1 mHTR2A beta-arrestin complementation; percent of 30 µM serotonin response | activation, % at 7.6 µM | actives 0.66% (n = 360,000);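 active = activation above a run cutoff, the mean activation of all tested compounds plus 3 SD, cut at about 14% in these data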
APJ ag – agonists of human apelin receptor APJ, primary screen, CHO-K1 cells, PathHunter beta-arrestin, luminescence. 0% DMSO wells, 100% apelin. activation, % at 20 µM. actives 0.11% (n = 330,000). P35414;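 active = activation more than six SD over the plate average, tested at 20 µM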
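Assay system: CHO-K1 cells stably expressing ProLink-tagged human APJ and arrestin–beta-gal acceptor. Compound dosing: 20 µM single point, 1% DMSO. Times: 16-18 h seeding, 90 min dark compound exposure, 60 min detection. Detection: beta-gal luminescence. Evaluation: APJ–arrestin association signal. Controls: negative DMSO alone, positive Apelin-13 at 10 nM.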
EBI2 antag – EBI2 receptor antagonists, beta-arrestin recruitment, primary screen, cell-based, luminescence, 7a,25-OHC stimulation, uHTS; G-protein coupled receptor 183 (Homo sapiens), P32249; 7a,25-OHC stimulated; inhibition, % at 5 µM; actives 0.81% (n = 360,000); AID 651636, 2012; in the data active = inhibition above about 38%;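 note: enzyme fragment complementation signal reports receptor beta-arrestin coupling in cells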
Target sequence (P32249 whole entry, looked up, the tested form may be a part): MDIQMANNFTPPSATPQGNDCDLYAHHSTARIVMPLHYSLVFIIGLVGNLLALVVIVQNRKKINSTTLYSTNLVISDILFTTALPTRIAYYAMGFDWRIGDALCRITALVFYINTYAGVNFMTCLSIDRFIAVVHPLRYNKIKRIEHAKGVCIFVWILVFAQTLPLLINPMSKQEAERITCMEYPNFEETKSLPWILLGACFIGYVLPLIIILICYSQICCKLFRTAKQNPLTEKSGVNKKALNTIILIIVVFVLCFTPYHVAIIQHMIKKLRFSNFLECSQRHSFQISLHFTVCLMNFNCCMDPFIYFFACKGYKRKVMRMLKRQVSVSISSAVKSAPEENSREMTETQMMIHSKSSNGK
APJ antag – antagonists of human apelin receptor APJ, primary screen, CHO-K1 cells, beta-arrestin complementation, luminescence; P35414; inhibition, % at 20 µM; actives 0.32% (n = 330,000); AID 2521, 2010;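 active = inhibition above about 40% at 20 µM, limit read from the data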;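 note: cells challenged with 10 nM apelin-13 agonist together with compound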
EBI2 conf – EBI2 antagonist hit retest, beta-arrestin, confirmation, cell-based, single concentration, luminescence, 7a,25-OHC stimulation. shares compounds with EBI2 antag. 7a,25-OHC antagonism. inhibition, % at 5 µM. actives 29% (n = 2,400). AID 651997, 2013;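 active = inhibition of at least 50%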
EBI2 ag – EBI2 agonist activity of antagonist hits, confirmation, counter-screen for EBI2 antagonist project, cell-based, single concentration, agonist mode, luminescence; activation, % at 5 µM; EBI2-expressing cells, 60 min; 0% vehicle, 100% 7α,25-dihydroxycholesterol control; shares compounds with EBI2 antag; 2,400 tested, under 10 active; AID 652000, 2013;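 active = activation of at least 50%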
bGal cs – E. coli beta-galactosidase enzyme inhibition, confirmation, counter-screen for EBI2 antagonist project, biochemical, luminescence, single concentration. shares compounds with EBI2 antag. purified beta-galactosidase, luminescent Galacton Star, 15 min. inhibition, % at 5 µM. actives 1% (n = 2,400);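 active = replicate-average signal at least 3 plate SD below neutral wells, shown as high inhibition, flagging enzyme-inhibiting false positives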;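 note: higher means stronger loss of beta-gal luminescence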
Of the large screens only hits and unclear results are named; the others gave an inactive call (follow-up assays come after a bar, where shown). Shown are actives, neighbours in structure and some others; about 2.1% of the full set was active somewhere.

CC(C)(C)c1ccc(C(=S)N2CCN(c3ccccc3)CC2)cc1	EBI2 antag 58 | EBI2 conf inactive | EBI2 ag inactive | bGal cs inactive
O=C(/C=C/c1ccccc1Cl)N1CCN(c2ncccn2)CC1	EBI2 antag 60 | EBI2 conf inactive | EBI2 ag inactive | bGal cs inactive
Cc1ccc2[nH]c(C(=O)N3CCN(c4cccc(Cl)c4)CC3)cc2c1	EBI2 antag 54 | EBI2 conf inactive | EBI2 ag inactive | bGal cs inactive
C[C@H](CO)N1C[C@H](C)[C@@H](CN(C)C(=O)Nc2ccccc2)Oc2ccc(NS(=O)(=O)c3ccccc3)cc2C1=O	none
N#Cc1nc(COc2ccc(Br)cc2)oc1N1CCN(Cc2ccccc2)CC1	EBI2 antag 43 (no result: APJ ag, APJ antag) | EBI2 conf inactive | EBI2 ag inactive | bGal cs inactive
COc1ccccc1C=C1CCc2ccccc2C1=O	none (no result: CCR6 antag, APJ ag, APJ antag)
CCOc1ccccc1NC(=O)c1ccc(C(=O)Nc2ccccc2OCC)nc1	none
OCc1cccc(-c2cnc3c(Nc4cccc(OC(F)(F)C(F)F)c4)nccn23)c1	EBI2 antag 51.3 (no result: CCR6 antag, APJ ag, APJ antag) | EBI2 conf 50.9 | EBI2 ag inactive | bGal cs inactive
O=C(COc1ccccc1)Nc1ccccc1N1CCCCC1	EBI2 antag 45 | EBI2 conf inactive | EBI2 ag inactive | bGal cs inactive
Cc1ccc(S(=O)(=O)N2CCN(C(=O)COc3ccc(Br)cc3)CC2)cc1	EBI2 antag 94 | EBI2 conf 72 | EBI2 ag inactive | bGal cs inactive
O=C(N/N=C/c1ccc(Cl)cc1Cl)c1cccc(F)c1	EBI2 antag 45 | EBI2 conf inactive | EBI2 ag inactive | bGal cs inactive
Cc1cc(C)c(C(=O)/C=C/c2cccs2)c(=O)[nH]1	none
COc1ccc2c(C)c(C(=O)N3CCN(Cc4ccccc4)CC3)oc2c1	EBI2 antag 44.9 | EBI2 conf inactive | EBI2 ag inactive | bGal cs inactive
CCOc1ccc(OCC(=O)Nc2ccccc2N2CCCC2)cc1	none
Cc1cc(N2CCN(c3nc(-c4ccccc4)cs3)CC2)c2ccccc2n1	EBI2 antag 55 | EBI2 conf inactive | EBI2 ag inactive | bGal cs inactive
CCC(=O)N1CCN(c2ccc(NC(=O)c3cc4ccccc4o3)cc2Cl)CC1	none
O=c1sc2ccccc2n1COc1ccccc1	none (no result: APJ ag, APJ antag)
COc1ccc(CCC(=O)N2CCN(S(=O)(=O)c3ccc(OC)c([N+](=O)[O-])c3)CC2)cc1	EBI2 antag 54 (no result: CCR6 antag, APJ ag, APJ antag) | EBI2 conf inactive | EBI2 ag inactive | bGal cs inactive
COc1ccccc1NS(=O)(=O)c1cc(NC(=O)c2sccc2C)ccc1N1CCCC1	none
COc1cc([N+](=O)[O-])cc(/C=C2/SC(=S)N(Cc3ccccc3)C2=O)c1O	none (no result: APJ ag, APJ antag)
COc1ccc(-c2cn3nc(SCC(=O)NCC4CCCO4)ccc3n2)cc1 (configuration not stated)	EBI2 antag 67 | EBI2 conf inactive | EBI2 ag inactive | bGal cs inactive
CCOC(=O)N1CCN(C(=O)COc2ccc(Cl)c(C)c2)CC1	EBI2 antag 86 | EBI2 conf 54 | EBI2 ag inactive | bGal cs inactive
O=C(C1=C[C@@H](c2ccc(Br)cc2)C[C@@H](OCc2ccc(CO)cc2)O1)N1CCN(Cc2ccc3c(c2)OCO3)CC1	EBI2 antag 41 | EBI2 conf inactive | EBI2 ag inactive | bGal cs inactive
O=C(CSc1ccc(Br)cc1)N1CCOCC1	none
O=C(c1cc2ccccc2oc1=O)N1CCN(c2ncccn2)CC1	none
Cc1ccc(OCCNC(=O)CCNS(=O)(=O)c2ccc3ccccc3c2)cc1	EBI2 antag 47 | EBI2 conf inactive | EBI2 ag inactive | bGal cs inactive
Cc1ccc(CNC(=O)C2CCN(S(=O)(=O)c3ccc(Br)s3)CC2)cc1	EBI2 antag 92 | EBI2 conf 61 | EBI2 ag inactive | bGal cs inactive
Cc1noc(C)c1COc1ccccc1C(=O)NCCc1ccccc1	none
COC(=O)c1ccc(C2C(Oc3ccccc3)C(=O)N2CCc2ccc(F)cc2)cc1 (configuration not stated)	EBI2 antag 53 | EBI2 conf inactive | EBI2 ag inactive | bGal cs inactive
O=S(=O)(c1ccc(Oc2ccc(Cl)cc2)nc1)N1CCOCC1	EBI2 antag 52 | EBI2 conf inactive | EBI2 ag inactive | bGal cs inactive
Cc1ccc(C(=O)N2CCN(c3ccccn3)CC2)cc1	none
COc1ccc(OCc2nc(C#N)c(N3CCN(c4ccc(OC)cc4)CC3)o2)cc1	EBI2 antag 44 | EBI2 conf inactive | EBI2 ag inactive | bGal cs inactive
Cc1cc(C)c2cc(C(=O)N3CCN(c4ncccc4C(F)(F)F)CC3)[nH]c2c1	EBI2 antag 77 | EBI2 conf inactive | EBI2 ag inactive | bGal cs inactive
COc1cccc(OCCNc2cc(N3CCCCC3)ccc2[N+](=O)[O-])c1	EBI2 antag 61 | EBI2 conf inactive | EBI2 ag inactive | bGal cs inactive
c1ccc(OCc2nnnn2-c2ccccc2)cc1	none
Cc1cccc(Nc2nc(-c3ccncc3)cs2)c1	none
CCOC(=O)CSC1=C(C#N)C(c2sccc2C)C(C(C)=O)=C(C)N1 (configuration not stated)	none
O=C(COc1ccc2ccccc2c1)N1CCN(C(=O)c2ccco2)CC1	EBI2 antag 73 | EBI2 conf inactive | EBI2 ag inactive | bGal cs inactive
COc1ccc(C(c2nnnn2C2CCCCC2)N2CCN(C/C=C/c3ccccc3)CC2)cc1 (configuration not stated)	EBI2 antag 60 (no result: CCR6 antag, APJ ag, APJ antag) | EBI2 conf inactive | EBI2 ag inactive | bGal cs inactive
